The text below walks through data of ChEMBL document CHEMBL3600318, “Chemical synthesis of tetracyclic terpenes and evaluation of antagonistic activity on endothelin-A receptors and voltage-gated calcium channels” (Bioorg Med Chem, 2015).

Calls of active or inactive are those of the source. No cut-off for these calls is given here.

Assay [1] is described as follows: (§1) Antagonist activity at endothelin A receptor in Mongolian gerbil spiral modiolar artery assessed as inhibition of ET-1-induced vasoconstriction at 0.1 to 1 uM […] followed by compound washout and again ET-1 addition by video microscopic analysis. The class given is tissue-based, Meriones unguiculatus.
The species named for assay [2] is Mus musculus. The assay can be described thus: Inhibition of voltage-gated potassium channel in C57/BC6 mouse DRG neurons assessed as inhibition of voltage activated […] currents at 0.1 to 0.3 uM by patch clamp method. A digest of the protocol:
(§2)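 Whole-cell voltage clamp at about 21 °C on acutely dissociated mouse DRG neurons. TTX-sensitive inward Na+ currents elicited by steps to 0 mV for 20 ms, outward K+ currents by steps to 70 mV for 300 ms, at 0.1 Hz; stable 30 min under control. Compound bath-applied, time course followed; vehicle 0.1% DMSO.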
Background: In patch-clamp work, channel activity is measured electrically.

Assay [3] addresses Voltage-dependent T-type calcium channel subunit alpha-1H (Mus musculus) (UniProt O88427). The assay can be described thus: Inhibition of Cav3.2 T-type channel in C57/BC6 mouse DRG neurons assessed as inhibition of low-voltage activated Ca2+ currents by patch clamp method. A digest of the protocol: (§3)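 Whole-cell voltage clamp at about 21 °C on large acutely dissociated DRG neurons from 1-2-month C57/BC6 mice, used within 2 days. Holding potential -90 mV, 100-ms steps in 10 mV increments every 2 s, giving low- and high-voltage-activated Ca2+ currents. Bath-applied compound 0.1–3 µM, vehicle 0.1% DMSO. IC50 from a logistic fit, mean ± SEM, n = 4 per point.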

Assay [4] is filed under the species Mus musculus. The assay can be described thus: Inhibition of voltage-gated sodium channel in C57/BC6 mouse DRG neurons assessed as inhibition of voltage activated Na+ currents at 0.1 to 0.3 uM by patch clamp method. In short, it runs like this: as §2
For assay [5], the species on record is Mus musculus. The assay can be described thus: Inhibition of voltage-gated potassium channel in C57/BC6 mouse DRG neurons assessed as inhibition of voltage activated […] currents at 3 uM by patch clamp method. A digest of the protocol:
as §2

The species named for assay [6] is Meriones unguiculatus. The description is as §1. The class given is tissue-based.
The species named for assay [7] is Mus musculus. Put plainly: Inhibition of L-type Ca2+ channel in C57/BC6 mouse DRG neurons assessed as inhibition of high-voltage activated Ca2+ currents by patch clamp method. A digest of the protocol:
as §3

Assay [8] is filed under the species Mus musculus. The assay can be described thus: Inhibition of voltage-gated sodium channel in C57/BC6 mouse DRG neurons assessed as inhibition of voltage activated Na+ currents at 3 uM by patch clamp method. In short, it runs like this: as §2
In assay [9] the target is T1, Endothelin-1 receptor (Rattus norvegicus, UniProt P26684).
T1 sequence (P26684 whole entry): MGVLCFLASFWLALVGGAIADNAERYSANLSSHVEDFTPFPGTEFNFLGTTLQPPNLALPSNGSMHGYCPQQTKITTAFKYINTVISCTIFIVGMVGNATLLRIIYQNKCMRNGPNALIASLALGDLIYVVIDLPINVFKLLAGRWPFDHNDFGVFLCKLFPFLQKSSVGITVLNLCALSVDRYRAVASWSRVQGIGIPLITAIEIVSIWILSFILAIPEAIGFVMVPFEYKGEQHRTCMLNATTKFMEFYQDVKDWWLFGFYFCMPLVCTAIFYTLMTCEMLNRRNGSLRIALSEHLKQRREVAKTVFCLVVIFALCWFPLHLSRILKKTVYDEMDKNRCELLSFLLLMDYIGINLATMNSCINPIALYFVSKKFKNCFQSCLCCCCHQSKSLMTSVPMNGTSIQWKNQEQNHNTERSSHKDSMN
The assay can be described thus: Antagonist activity at endothelin A receptor in rat A7r5 cells assessed as inhibition of ET-1-induced increase in cytosolic free Ca2+ level treated 1 min prior to ET-1 addition by fura-2 dye-based spectrofluorometric analysis. The class given is functional, cell-based.

The target in assay [10] is T1, Endothelin-1 receptor. Put plainly: Antagonist activity at endothelin A receptor in Wistar rat thoracic aorta strips assessed as inhibition of ET1-induced vasoconstriction preincubated for 5 mins followed by ET1 addition.

Sequence of Voltage-dependent T-type calcium channel subunit alpha-1H (Mus musculus) (O88427 whole entry): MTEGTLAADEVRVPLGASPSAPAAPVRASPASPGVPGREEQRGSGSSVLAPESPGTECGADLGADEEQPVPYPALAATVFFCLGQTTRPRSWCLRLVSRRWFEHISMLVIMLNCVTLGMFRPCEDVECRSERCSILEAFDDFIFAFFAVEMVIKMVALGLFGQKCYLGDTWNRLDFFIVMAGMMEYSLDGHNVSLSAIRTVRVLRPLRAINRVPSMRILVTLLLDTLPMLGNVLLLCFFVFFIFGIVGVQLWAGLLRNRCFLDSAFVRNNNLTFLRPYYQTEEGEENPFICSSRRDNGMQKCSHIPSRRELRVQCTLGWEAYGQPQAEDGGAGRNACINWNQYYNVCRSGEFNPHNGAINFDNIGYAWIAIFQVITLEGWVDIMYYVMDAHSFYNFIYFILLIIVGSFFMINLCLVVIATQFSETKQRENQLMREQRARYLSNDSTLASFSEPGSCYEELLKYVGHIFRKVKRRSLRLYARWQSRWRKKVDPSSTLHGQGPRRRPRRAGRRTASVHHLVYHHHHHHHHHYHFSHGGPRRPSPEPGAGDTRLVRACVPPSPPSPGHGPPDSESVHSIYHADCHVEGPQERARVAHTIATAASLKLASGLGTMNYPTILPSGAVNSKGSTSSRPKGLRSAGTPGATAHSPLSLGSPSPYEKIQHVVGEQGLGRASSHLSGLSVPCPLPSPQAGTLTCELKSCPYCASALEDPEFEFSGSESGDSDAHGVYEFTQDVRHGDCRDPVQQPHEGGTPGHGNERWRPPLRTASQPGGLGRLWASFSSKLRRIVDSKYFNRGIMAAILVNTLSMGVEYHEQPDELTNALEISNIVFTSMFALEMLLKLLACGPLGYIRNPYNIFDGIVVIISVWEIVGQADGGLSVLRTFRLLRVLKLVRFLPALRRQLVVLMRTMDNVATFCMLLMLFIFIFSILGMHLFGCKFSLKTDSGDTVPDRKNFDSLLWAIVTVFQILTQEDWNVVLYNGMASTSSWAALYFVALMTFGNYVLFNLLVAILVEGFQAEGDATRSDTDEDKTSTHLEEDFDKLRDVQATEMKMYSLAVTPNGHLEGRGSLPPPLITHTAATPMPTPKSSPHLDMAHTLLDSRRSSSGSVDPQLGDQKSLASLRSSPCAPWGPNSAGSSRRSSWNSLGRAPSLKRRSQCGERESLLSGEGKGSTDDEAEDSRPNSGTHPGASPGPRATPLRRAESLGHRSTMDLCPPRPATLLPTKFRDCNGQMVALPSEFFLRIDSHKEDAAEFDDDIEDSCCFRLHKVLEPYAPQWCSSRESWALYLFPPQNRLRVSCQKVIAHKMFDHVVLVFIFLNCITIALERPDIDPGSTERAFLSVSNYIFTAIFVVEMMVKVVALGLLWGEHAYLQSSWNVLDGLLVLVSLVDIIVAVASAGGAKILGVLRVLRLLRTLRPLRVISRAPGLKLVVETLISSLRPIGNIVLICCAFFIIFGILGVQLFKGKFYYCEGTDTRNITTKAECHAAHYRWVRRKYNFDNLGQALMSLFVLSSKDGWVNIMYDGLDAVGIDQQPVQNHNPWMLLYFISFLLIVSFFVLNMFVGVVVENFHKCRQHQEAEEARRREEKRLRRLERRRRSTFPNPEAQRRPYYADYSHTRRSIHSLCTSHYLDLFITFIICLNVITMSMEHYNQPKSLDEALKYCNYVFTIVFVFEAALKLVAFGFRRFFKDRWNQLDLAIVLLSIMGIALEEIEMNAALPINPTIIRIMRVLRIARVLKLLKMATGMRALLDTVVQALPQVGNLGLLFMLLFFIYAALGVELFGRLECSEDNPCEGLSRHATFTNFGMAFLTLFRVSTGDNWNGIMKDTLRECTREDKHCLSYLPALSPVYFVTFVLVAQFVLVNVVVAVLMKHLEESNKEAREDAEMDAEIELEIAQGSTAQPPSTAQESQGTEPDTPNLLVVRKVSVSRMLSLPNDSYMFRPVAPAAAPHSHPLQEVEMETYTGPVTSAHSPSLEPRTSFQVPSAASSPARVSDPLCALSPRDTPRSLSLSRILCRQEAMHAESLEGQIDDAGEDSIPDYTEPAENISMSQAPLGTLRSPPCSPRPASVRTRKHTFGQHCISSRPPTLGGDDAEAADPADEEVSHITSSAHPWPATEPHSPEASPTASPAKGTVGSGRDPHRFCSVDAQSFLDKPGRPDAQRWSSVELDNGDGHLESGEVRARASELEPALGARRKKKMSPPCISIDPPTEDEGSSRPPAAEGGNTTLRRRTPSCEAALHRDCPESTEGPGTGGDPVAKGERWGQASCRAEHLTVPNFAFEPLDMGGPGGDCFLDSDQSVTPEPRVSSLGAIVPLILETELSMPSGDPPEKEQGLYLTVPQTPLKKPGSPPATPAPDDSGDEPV

For the compound `CC1(C)C(=O)CC[C@]2(C)[C@H]3CCc4ccc(O)cc4[C@]3(C)CC[C@@H]12`, the pA2 in [1] is 6.7.
On to `CC1(C)[C@@H]2CC[C@]3(C)[C@H](CC[C@@H]4CC=C(O[Si](C)(C)C(C)(C)C)C[C@]43C=N)[C@@]2(C)CCC12OCCO2` (single isomer, unassigned; (-)), for which the inhibition result in [2] and in assay [4] was “inactive” each time. In addition, the inhibition entry in [3] and in assay [7] was “Dose-dependent effect” throughout. In addition, the inhibition entry in assay [5] and in assay [8] was “Active” each time. In addition, the pA2 in assay [1] was 7. The A2 in assay [6] came to 93 nM.
Regarding `CC1(C)[C@@H]2CC[C@]3(C)[C@H](CC[C@@H]4CC[C@@]5(O)C[C@]43C=N5)[C@@]2(C)CCC12OCCO2`, in [1], the pA2 turned out to be 6.5.
In the case of `CC1(C)C(=O)CC[C@]2(C)[C@H]3CC[C@@H]4CCC(=O)C[C@@]4(C#N)[C@]3(C)CC[C@@H]12`, the pA2 in assay [1] is given as 6.9. The A2 in assay [6] amounted to 134 nM.
As to `CC1(C)CC[C@]2(C(=O)O)CC[C@]3(COC(=O)/C=C/c4ccc(O)c(O)c4)C(=CC[C@@H]4[C@@]5(C)CCC(=O)C(C)(C)[C@@H]5CC[C@]43C)[C@@H]2C1`, the IC50 in [9] is 11 nM. Also, the Ki in [10] was determined as 66 nM. In [1], the pA2 amounted to 7.1. The A2 in assay [6] worked out at 85 nM.
Turning to `CC1(C)C(=O)CC[C@]2(C)[C@H]3CC[C@@H]4CCC(=O)C=C4[C@]3(C)CC[C@@H]12`, in assay [1], the pA2 was determined as 6.7.
For `CC1(C)C(=O)CC[C@]2(C)[C@H]3CCc4ccc(OCCO)cc4[C@]3(C)CC[C@@H]12`, the pA2 in [1] is recorded as 6.5.

A word on the pA2: it is the negative logarithm of the molar antagonist concentration that doubles the agonist concentration needed for the same response. For orientation: IC50 means the midpoint of a concentration-inhibition curve. As a reminder, the Ki is the dissociation constant of the complex between target and ligand, obtained from inhibition or displacement.
